Here are results for five molecules from ChEMBL document CHEMBL1135588, “Divalent and trivalent alpha-ketocarboxylic acids as inhibitors of protein tyrosine phosphatases” (J Med Chem, 2002).

Usually IC50 stands for the midpoint of a concentration-inhibition curve. Read a high IC50 as weaker potency.

Experiment [1] has as its target Receptor-type tyrosine-protein phosphatase F (Homo sapiens, UniProt P10586). In words: Concentration required for 50% Inhibition of activity against Protein-tyrosine phosphatase Lar. Summed up: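 Yersinia PTPase and LAR, commercial enzymes. p-NPP at 2.5 mM; 1 mM EDTA, 100 mM NaCl, 100 mM acetate pH 5.5, 10% DMSO, 25 °C. Initial rates taken from hydrolysis followed at 420 nm, 10–120 s after mixing. IC50 obtained by Dixon analysis.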

Experiment [2] deals with T1, Tyrosine-protein phosphatase non-receptor type 1 (Homo sapiens, UniProt P18031).
T1 sequence (P18031 whole entry): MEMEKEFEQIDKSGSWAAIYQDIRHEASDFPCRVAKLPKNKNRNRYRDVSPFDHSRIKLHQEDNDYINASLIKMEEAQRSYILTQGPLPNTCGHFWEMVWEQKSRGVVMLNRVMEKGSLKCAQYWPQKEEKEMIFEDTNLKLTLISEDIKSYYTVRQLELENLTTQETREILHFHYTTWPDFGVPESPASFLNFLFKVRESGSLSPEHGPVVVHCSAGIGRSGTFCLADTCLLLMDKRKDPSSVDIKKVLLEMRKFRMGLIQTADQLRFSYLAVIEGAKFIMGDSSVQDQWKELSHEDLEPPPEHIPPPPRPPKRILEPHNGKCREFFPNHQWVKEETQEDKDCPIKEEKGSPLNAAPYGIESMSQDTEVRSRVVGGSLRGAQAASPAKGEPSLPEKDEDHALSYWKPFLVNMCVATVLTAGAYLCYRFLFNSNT
Nature of the experiment: Concentration required for 50% Inhibition of activity against Protein Tyrosine Phosphatases 1B.

SMILES strings stand for the structures.

Receptor-type tyrosine-protein phosphatase F, sequence (P10586 whole entry): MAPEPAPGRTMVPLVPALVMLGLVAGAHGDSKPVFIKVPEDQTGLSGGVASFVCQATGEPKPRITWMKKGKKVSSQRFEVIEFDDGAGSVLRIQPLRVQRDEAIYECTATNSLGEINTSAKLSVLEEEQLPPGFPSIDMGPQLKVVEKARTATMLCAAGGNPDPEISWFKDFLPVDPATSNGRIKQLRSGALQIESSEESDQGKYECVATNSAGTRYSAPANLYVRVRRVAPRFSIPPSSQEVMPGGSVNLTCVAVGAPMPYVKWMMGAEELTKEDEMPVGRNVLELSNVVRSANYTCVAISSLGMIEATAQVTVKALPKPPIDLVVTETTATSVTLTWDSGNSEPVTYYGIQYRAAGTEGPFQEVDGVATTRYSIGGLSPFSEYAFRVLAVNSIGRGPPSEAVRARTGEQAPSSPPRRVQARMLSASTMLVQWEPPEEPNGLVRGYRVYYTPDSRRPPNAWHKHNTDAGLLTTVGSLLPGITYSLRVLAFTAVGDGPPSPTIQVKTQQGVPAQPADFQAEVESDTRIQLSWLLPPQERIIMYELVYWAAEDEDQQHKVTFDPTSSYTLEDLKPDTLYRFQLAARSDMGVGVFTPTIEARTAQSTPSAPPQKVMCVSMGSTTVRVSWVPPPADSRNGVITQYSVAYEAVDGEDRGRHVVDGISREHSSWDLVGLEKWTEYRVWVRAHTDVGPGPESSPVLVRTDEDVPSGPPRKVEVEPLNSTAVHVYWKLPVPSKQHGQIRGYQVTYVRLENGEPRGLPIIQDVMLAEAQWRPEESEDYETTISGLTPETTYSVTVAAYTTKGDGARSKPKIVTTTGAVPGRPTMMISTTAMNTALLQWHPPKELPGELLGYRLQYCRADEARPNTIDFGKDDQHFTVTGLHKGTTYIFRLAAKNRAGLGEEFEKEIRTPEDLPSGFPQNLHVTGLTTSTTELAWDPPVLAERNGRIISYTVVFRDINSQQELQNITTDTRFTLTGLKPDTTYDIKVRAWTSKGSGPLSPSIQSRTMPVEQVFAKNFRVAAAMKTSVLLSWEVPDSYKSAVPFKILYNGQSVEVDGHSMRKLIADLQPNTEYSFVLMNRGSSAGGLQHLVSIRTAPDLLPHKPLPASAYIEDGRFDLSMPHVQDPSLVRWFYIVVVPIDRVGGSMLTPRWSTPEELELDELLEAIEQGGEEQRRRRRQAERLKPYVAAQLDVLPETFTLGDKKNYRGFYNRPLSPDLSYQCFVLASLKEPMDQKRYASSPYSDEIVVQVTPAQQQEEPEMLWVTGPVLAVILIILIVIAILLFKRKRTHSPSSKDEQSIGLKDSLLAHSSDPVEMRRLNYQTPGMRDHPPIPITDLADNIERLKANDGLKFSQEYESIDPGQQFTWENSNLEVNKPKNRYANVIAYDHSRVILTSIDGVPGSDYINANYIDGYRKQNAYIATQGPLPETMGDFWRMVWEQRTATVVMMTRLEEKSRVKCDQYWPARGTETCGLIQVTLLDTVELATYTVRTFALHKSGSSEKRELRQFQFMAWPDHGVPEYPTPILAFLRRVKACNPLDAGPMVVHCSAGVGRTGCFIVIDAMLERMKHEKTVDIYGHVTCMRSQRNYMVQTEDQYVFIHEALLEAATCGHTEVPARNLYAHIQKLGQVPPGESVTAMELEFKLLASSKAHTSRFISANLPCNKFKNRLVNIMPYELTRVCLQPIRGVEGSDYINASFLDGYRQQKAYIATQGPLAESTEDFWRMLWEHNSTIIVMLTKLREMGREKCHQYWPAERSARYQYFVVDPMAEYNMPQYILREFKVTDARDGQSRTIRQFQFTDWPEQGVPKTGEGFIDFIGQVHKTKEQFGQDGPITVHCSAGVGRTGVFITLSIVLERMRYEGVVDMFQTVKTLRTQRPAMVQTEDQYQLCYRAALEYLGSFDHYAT

In the case of `O=C(O)C(=O)c1ccc(OCc2cc(COc3ccc(C(=O)C(=O)O)cc3)cc(COc3ccc(C(=O)C(=O)O)cc3)c2)cc1`, the IC50 in experiment [1] stood at 41 µM; in experiment [2], 13 µM. In experiment [1], `O=C(O)C(=O)c1ccc(O)cc1` had a half-maximal inhibitory concentration (IC50) of 2300 µM. As to `O=C(O)C(=O)c1ccc(OCc2ccccc2COc2ccc(C(=O)C(=O)O)cc2)cc1`, the figures for the IC50 in experiment [1] and in experiment [2] were 120 µM and 19 µM, respectively. Turning to `O=C(O)C(=O)c1ccc(OCc2ccc(COc3ccc(C(=O)C(=O)O)cc3)cc2)cc1`, the figures for the 50% inhibitory concentration (IC50) in experiment [1] and in experiment [2] were 250 µM and 2.7 µM, respectively. Regarding `O=C(O)C(=O)c1ccc(OCc2cccc(COc3ccc(C(=O)C(=O)O)cc3)c2)cc1`, the figures for the IC50 in experiment [1] and in experiment [2] were 120 µM and 53 µM, respectively.
